In series [1] the test system is Liver microsome. The experiment in a line: Drug level in human liver microsomes treated with lapatinib at 50 uM by LC/MS/MS analysis. In kind it is ADME. The method in brief: (§1)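 Lapatinib 50 μM (added in DMSO) incubated 30 min at 37°C in 100 mM potassium phosphate pH 7.4 with HLM 1 mg/mL or recombinant CYP3A4+b5 / CYP3A5+b5 100 pmol/mL. Reaction started with NADPH 1 mM. Protein re-isolated by ultracentrifugation (100,000 x g, 4°C, 60 min), washed (KCl/EDTA), resuspended in phosphate buffer, ±2 mM ferricyanide 10 min 37°C, quenched with acetonitrile, then high-resolution LC/MS profiling.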
Background: Liver microsomes are a subcellular fraction often used to study metabolism.

Series [2] addresses Cytochrome P450 3A4 (Homo sapiens, UniProt P08684). The experiment in a line: Activity of recombinant CYP3A4 (unknown origin) assessed as compound formation treated with lapatinib at 50 uM by LC/MS/MS analysis. The class given is ADME. Particulars: recombinant enzyme. The method in brief:
as §1

Series [3] is described as follows: Retention time of the compound by LC/MS/MS analysis relative to lapatinib. In kind it is physicochemical. The procedure, abridged:
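Phenyl UPLC column (1.7 μm, 2.1 x 100 mm), 0.1% formic acid in water/acetonitrile, 0.4 mL/min. Gradient: 10% organic for 1 min, to 90% over 13 min, held 0.5 min. Detection by accurate-mass MS. Retention times expressed relative to lapatinib.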

Series [4] addresses Cytochrome P450 3A5 (Homo sapiens, UniProt P20815). The experiment in a line: Activity of recombinant CYP3A5 (unknown origin) assessed as compound formation treated with lapatinib at 50 uM by LC/MS/MS analysis. The class given is ADME. Particulars: recombinant enzyme. The procedure, abridged: as §1

Sequence of Cytochrome P450 3A4 (P08684 whole entry): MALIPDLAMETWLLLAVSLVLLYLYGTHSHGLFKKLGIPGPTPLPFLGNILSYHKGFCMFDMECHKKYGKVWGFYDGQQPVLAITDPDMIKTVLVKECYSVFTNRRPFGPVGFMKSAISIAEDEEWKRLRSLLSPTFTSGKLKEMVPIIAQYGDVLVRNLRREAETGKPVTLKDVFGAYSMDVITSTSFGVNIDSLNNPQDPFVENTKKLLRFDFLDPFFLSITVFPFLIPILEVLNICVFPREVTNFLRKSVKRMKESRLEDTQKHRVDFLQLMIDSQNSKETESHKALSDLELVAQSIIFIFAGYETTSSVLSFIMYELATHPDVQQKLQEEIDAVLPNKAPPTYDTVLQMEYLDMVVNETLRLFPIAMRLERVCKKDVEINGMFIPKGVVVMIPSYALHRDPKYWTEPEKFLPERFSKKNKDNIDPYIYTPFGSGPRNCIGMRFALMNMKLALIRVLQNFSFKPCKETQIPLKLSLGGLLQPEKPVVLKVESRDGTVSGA
Sequence of Cytochrome P450 3A5 (P20815 whole entry): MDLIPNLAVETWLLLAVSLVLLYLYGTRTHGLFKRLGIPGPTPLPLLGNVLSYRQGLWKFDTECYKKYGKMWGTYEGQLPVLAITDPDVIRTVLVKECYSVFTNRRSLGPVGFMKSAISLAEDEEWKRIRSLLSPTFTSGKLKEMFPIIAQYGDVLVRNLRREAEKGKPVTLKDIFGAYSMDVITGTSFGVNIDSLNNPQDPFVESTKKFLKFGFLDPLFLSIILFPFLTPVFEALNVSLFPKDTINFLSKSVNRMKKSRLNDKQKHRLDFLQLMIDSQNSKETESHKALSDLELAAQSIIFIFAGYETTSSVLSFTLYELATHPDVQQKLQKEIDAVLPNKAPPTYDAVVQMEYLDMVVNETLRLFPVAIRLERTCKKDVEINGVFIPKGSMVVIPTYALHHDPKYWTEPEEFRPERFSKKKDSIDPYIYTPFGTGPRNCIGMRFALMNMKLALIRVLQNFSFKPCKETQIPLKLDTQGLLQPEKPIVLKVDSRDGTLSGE

On to `CS(=O)(=O)CC/[N+]([O-])=C/c1ccc(-c2ccc3ncnc(Nc4ccc(OCc5cccc(F)c5)c(Cl)c4)c3c2)o1`, for which the Drug metabolism result in series [1], in series [2] and in series [4] was “metabolite_detected” each time. In addition, the Ratio in series [3] worked out at 1.11.
`O=Cc1ccc(-c2ccc3ncnc(Nc4ccc(OCc5cccc(F)c5)c(Cl)c4)c3c2)o1`: the Drug metabolism entry in series [1], in series [2] and in series [4] was “metabolite_detected” each time. In addition, the Ratio in series [3] was 1.21.

(Values after ChEMBL document CHEMBL3525913, “Metabolism-dependent inhibition of CYP3A4 by lapatinib: evidence for formation of a metabolic intermediate complex with a nitroso/oxime metabolite formed via a nitrone intermediate” (Drug Metab Dispos, 2013).)
